Measurements: the EternaBench riboswitch data

Tested on: MS2 coat protein
Experiment: apparent Kd, MS2 coat protein; higher = weaker binding; RNA-MaP array; FMN 200 µM where present
How it was run: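 The apparent Kd is reported as the median of filtered per-cluster binding-curve fits. To get these curves, designs transcribed by stalled E. coli RNA polymerase on Illumina sequencing-chip clusters were titrated with SNAP-549-labelled MS2 coat protein from 0.7 or 1.5 nM, doubling to 3 µM. Titrations were run without and then with constant ligand in 100 mM Tris-HCl pH 7.5, 80 mM KCl, 4 mM MgCl2, BSA, DTT, yeast tRNA and Tween-20, and green signal was normalised to red-channel RNA signal and control-cluster median Fmax.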

[1] = designed as: OFF switch for flavin mononucleotide, no ligand
[2] = ligand present: flavin mononucleotide, designed as: OFF switch for flavin mononucleotide
[3] = designed as: ON switch for flavin mononucleotide, no ligand
[4] = ligand present: flavin mononucleotide, designed as: ON switch for flavin mononucleotide

## GGAUAGGACAGAGGAUAUACGUUCUAGAGAUACUAGCAAAAUUUCCUCACAUGAGGAUCACCCAUGUAGAAGGCUGUCCUAUCG
[1]
  apparent Kd: 15.1 nM
[2]
  apparent Kd: 282 nM

## GGAUAUAUUACAUGAGGAUCACCCAUGUCAGAAAGGGUAAUCAGAAGGUACUAUUAGAGAAAGAGUAAGGAUAUGAUUAUAUCC
[3]
  apparent Kd: 630 nM
[4]
  apparent Kd: 147 nM

## GGAUCGAAAGUGAGGAUAUGCUGGUCCUUGGAUCAGCAGAAGGCACAUGAGGAUCACCCAUGUGUUCCCGGUCC
[1]
  apparent Kd: 19.7 nM
[2]
  apparent Kd: 99.8 nM

## GGAUCGAGUGUGAGGAUAUGCUGGUCCUUGGAUCAGCAGAAGGCACAUGAGGAUCACCCAUGUGGUAACGGUCC
[1]
  apparent Kd: 190 nM
[2]
  apparent Kd: 537 nM

## GGAUCGAUGUAGAAGGCUGUCCUAAAAUAGGACAGAGGAUAUACAUGAGGAUCACCCAUGUACUCCUUUAAAAUGAUCCAAAUA
[1]
  apparent Kd: 5.53 nM
[2]
  apparent Kd: 10.3 nM

## GGAUCGCGUGUGAGGAUAUGCUCGACCUUGGUCGAGCAGAAGGCACAUGAGGAUCACCCAUGUGACCUCGGUCC
[1]
  apparent Kd: 87.5 nM
[2]
  apparent Kd: 451 nM

## GGAUCGUAUGUCAGGAUAUACCACUGGAUACAGUGGUAGAAGGGACAUGAGGAUCACCCAUGUGUUAUCGAUCC
[1]
  apparent Kd: 58.9 nM
[2]
  apparent Kd: 124 nM

## GGAUCGUAUGUGAGGAUAUACCACUGGAUACAGUGGUAGAAGGCACAUGAGGAUCACCCAUGUCCUAUCGAUCC
[1]
  apparent Kd: 146 nM
[2]
  apparent Kd: 196 nM

## GGAUGACAAAGUCAUCCAUUACGAACAUGAGGAUCACCCAUGUAGGAUAUGCAACUCAAAGAGUUGCAGAAGGACAUGUGUCUU
[1]
  apparent Kd: 29.6 nM
[2]
  apparent Kd: 146 nM

## GGAUGACAAAGUCAUCCUAUUCGAACAUGAGGAUCACCCAUGUAGGAUAUGCUACACAAAGUGUAGCAGAAGGACAUGUGCUUU
[1]
  apparent Kd: 33.8 nM
[2]
  apparent Kd: 171 nM

## GGAUGACAAAGUCAUCCUUAACGAACAUGAGGAUCACCCAUGUAGGAUAUGGAACUCAAAGAGUUCCAGAAGGACAUGUGCCUU
[1]
  apparent Kd: 33.7 nM
[2]
  apparent Kd: 213 nM

## GGAUGACAUAGUCAUCCUUAACGAACAUGAGGAUCACCCAUGUAGGAUAUGCUACUCAAAGAGUAGCAGAAGGACAUGUGUCUU
[1]
  apparent Kd: 27.2 nM
[2]
  apparent Kd: 157 nM

## GGAUGAGCAAUAGGAUAUGCUGGGAUUGAAUGGGUAGAAGGAUUUCUAGUGGGAAAGACAUGAGGAUCACCCAUGUCGCGGACC
[3]
  apparent Kd: 25.2 nM
[4]
  apparent Kd: 26.6 nM

## GGAUGAGCGAUAGGAUAUGCUGGGAUUGAAUGGGUAGAAGGAUUUCUAGUGGGAAAGACAUGAGGAUCACCCAUGUCGCGGACC
[3]
  apparent Kd: 30.3 nM
[4]
  apparent Kd: 29.4 nM

## GGAUGCCGCUCAGGAUAUGUGGGUUGUCUAGUAUCUAGAUUCCACAUGAGGAUCACCCAUGUAACACAGAAGGGAGAUGGUGAU
[3]
  apparent Kd: 526 nM
[4]
  apparent Kd: 23.2 nM

## GGAUGUCAAAGACAUCCUUAACGAACAUGAGGAUCACCCAUGUAGGAUAUGCUACUCAAAGAGUAGCAGAAGGACAUGUGCCUU
[1]
  apparent Kd: 34.5 nM
[2]
  apparent Kd: 270 nM

## GGAUUACAAAUUUAUUUAAUACGAACAUGAGGAUCACCCAUGUAGGAUAUGCUAGUUAAGUAAUAGCAGAAGGACAUGUGCCUU
[1]
  apparent Kd: 10.8 nM
[2]
  apparent Kd: 30.6 nM

## GGAUUACAUGAGGAUCACCCAUGUGAGGAUAUCGAUGUCCUCAGUCAAGUGCGGGACUCGAGAAGGCACUUGGA
[1]
  apparent Kd: 64.2 nM
[2]
  apparent Kd: 32 nM

## GGAUUGGACAGAGGAUAUACGUGCUAGAGAUACUAGCAAAAUUUCCUCACAUGAGGAUCACCCAUGUAGAAGGCUGUCCUAUCG
[1]
  apparent Kd: 15.6 nM
[2]
  apparent Kd: 378 nM

## GGAUUGUGAGGAUAUUAGUUGUACGUCAAUAGACGUAUAAGUGAGAAGGCACAUGAGGAUCACCCAUGUUCCUG
[1]
  apparent Kd: 22.7 nM
[2]
  apparent Kd: 80.7 nM

## GGAUUUACUGAGGAUAUUGCAUCACCCGACUGAUAAGAAGGCAGAACAUGAGGAUCACCCAUGUGGGUACUCAC
[1]
  apparent Kd: 53.7 nM
[2]
  apparent Kd: 63.2 nM

## GGCCGAAUGGUCUAGGUGCACUUACAUGAGGAUCACCCAUGUCAGGAUAUCUUACGGGUCUCGUAAGAGAAGGGACAUCGCUAU
[1]
  apparent Kd: 52.2 nM
[2]
  apparent Kd: 215 nM

## GGCGGACAUGAGGAUCACCCAUGUAAGGAUAUUAGGCGAUCGUCGAAAGACGAUAGCCUGAGAAGGUACGCGCC
[1]
  apparent Kd: 14.7 nM
[2]
  apparent Kd: 17.2 nM

## GGCUAGUCAGGAUAUACGAACAUGUCGCCAGAUGUCAAGGUACAUGAGGAUCACCCAUGUAGAAGGGACUAGCC
[1]
  apparent Kd: 42.7 nM
[2]
  apparent Kd: 168 nM

## GGCUCUAGAGGAUAUACAAACUGAUCCUCAGAGCGCCGGCUACAUGAGGAUCACCCAUGUAGAAGGUUGGAGUC
[1]
  apparent Kd: 15.6 nM
[2]
  apparent Kd: 13.1 nM

## GGCUUGCAGCUAGGAUAUGGGCGAUCACAUGAGGAUCACCCAUGUCAACAUCAAAACAAGAUUAACCAGAAGGAGCCGCGGGUC
[3]
  apparent Kd: 21.3 nM
[4]
  apparent Kd: 705 nM

## GGGAUUAAGGCAGGAUAUCCGGGUUGGCCUCGACAUGAGGAUCACCCAUGUGGAGAAGGGCCGACUGCUCGAAAGGCGGUCAAG
[1]
  apparent Kd: 214 nM
[2]
  apparent Kd: 67.4 nM

## GGGCCACAUGAGGAUCACCCAUGUAAACCCGUGCUCAGGGCACAGGAUAUGGGUCGGGAUGAGACCCAGAAGGGUGGUCUGGCC
[3]
  apparent Kd: 33.4 nM
[4]
  apparent Kd: 18.2 nM

## GGGCCCGGUGUGAGGAUAUCGGGUUUGAAAGGGCCCGAGAAGGCACAUGAGGAUCACCCAUGUAAGCCGGGCCC
[1]
  apparent Kd: 15.4 nM
[2]
  apparent Kd: 14.4 nM

## GGGCCGGUGGAGAAGGAGCUUGCAAAACGCAUGCUAGGAUAUCCACAUGAGGAUCACCCAUGUGGGAAUAUCUGGUUUUCACAG
[1]
  apparent Kd: 4.09 nM
[2]
  apparent Kd: 4.79 nM

## GGGCCGUUGCAGAAGGCCGGCGGGCUUGGCGCCGGAGGAUAUGCAUGUGCACAUGAGGAUCACCCAUGUGCCAGCCCGGAGGGA
[3]
  apparent Kd: 6.56 nM
[4]
  apparent Kd: 5.9 nM

## GGGCGUGAAGGAUAUACAUGAGGAUCACCCAUGUGGGAGGAGAGUGGUGAGGAGGCUGGUAGAAGGUCAGGAUG
[1]
  apparent Kd: 44.8 nM
[2]
  apparent Kd: 36.8 nM

## GGGCUCGGAGGAUAUACAAUGGGCCCGGGAAACCGGGCCCUACAUGAGGAUCACCCAUGUAGAAGGUCGGGUCU
[1]
  apparent Kd: 15.5 nM
[2]
  apparent Kd: 24.1 nM

## GGGCUGGUAACAGGAUAUCGUGCCUGGCCGGAUUACAUGAGGAUCACCCAUGUCGUUGGAACCAACGAGAAGGGUUGCCUCCCA
[3]
  apparent Kd: 371 nM
[4]
  apparent Kd: 102 nM

## GGGCUGUCAGGAUAUCUCGGGCUCGGGUAAAUCUGGGUCUGGGAGAAGGGACAUGAGGAUCACCCAUGUGGCCC
[1]
  apparent Kd: 34.3 nM
[2]
  apparent Kd: 37.9 nM

## GGGCUUUGGGAGAAGGUACAUUAAAUUAGUUUAACAUGAGGAUCACCCAUGUAAGGAUAUCCCAUCUUGUAUUAUUAUACAGCC
[1]
  apparent Kd: 11 nM
[2]
  apparent Kd: 13.3 nM

## GGGUACAUAGGAGGAUAUCAUGUAAAUACAUGAGGAUCACCCAUGUCGAUGGAGACAUCGGAGAUUGAGAAGGCCGAUGUACCG
[3]
  apparent Kd: 240 nM
[4]
  apparent Kd: 10.6 nM

## GGGUACAUCGGAGGAUAUCAUGUAAAUACAUGAGGAUCACCCAUGUCGAUGGAGACAUCGGAAAUUGAGAAGGCCGAUGUACCG
[3]
  apparent Kd: 16.9 nM
[4]
  apparent Kd: 4.87 nM

## GGGUACAUCGGAGGAUAUCAUGUAAAUACAUGAGGAUCACCCAUGUCGAUGGAGACAUCGGAGAUAGAGAAGGCCGAUGUACCG
[3]
  apparent Kd: 476 nM
[4]
  apparent Kd: 11 nM

## GGGUACAUCGGAGGAUAUCAUGUAAAUACAUGAGGAUCACCCAUGUCGAUGGAGACAUCGGAGAUUGAGAAGGCCCAUGUACCG
[3]
  apparent Kd: 199 nM
[4]
  apparent Kd: 10.8 nM

## GGGUACAUCGGAGGAUAUCAUGUAAAUACAUGAGGAUCACCCAUGUCGAUGGAGACAUCGGAGAUUUAGAAGGCCGAUGUACCG
[3]
  apparent Kd: 158 nM
[4]
  apparent Kd: 201 nM

## GGGUACAUCGGAGGAUAUCAUGUAAAUACAUGAGGAUCACCCAUGUCGAUGGAGACAUUGGAGAUUGAGAAGGCCGAUGUACCG
[3]
  apparent Kd: 156 nM
[4]
  apparent Kd: 219 nM

## GGGUACAUCGGAGGAUAUCAUGUAAAUACAUGAGGAUCACCCAUGUCGAUGGAGUCAUCGGAGAUUGAGAAGGCCGAUGUACCG
[3]
  apparent Kd: 14 nM
[4]
  apparent Kd: 5.75 nM

## GGGUACAUCGGAGGAUAUCAUGUAUAGACAUGAGGAUCACCCAUGUCGUACGAGAGUACGGAGAUUGAGAAGGCCGAUGUACCG
[3]
  apparent Kd: 20.7 nM
[4]
  apparent Kd: 17.3 nM

## GGGUACAUGGGAGGAUAUCCUCAAGAGACAUGAGGAUCACCCAUGUAUUAUAAGCCUAAUGGCAUGGAGAAGGCCCAUGUACCG
[3]
  apparent Kd: 397 nM
[4]
  apparent Kd: 69.7 nM

## GGGUACGUUUCGUAGCAGUGUCAUCGAGAAGGCCCUGACAUGAGGAUCACCCAUGUUGUUACAUGGGAGGAUAUCGAUGAUCCC
[3]
  apparent Kd: 53.6 nM
[4]
  apparent Kd: 8.36 nM

## GGGUACGUUUCGUAGCAGUGUCAUCGAGAAGGCCCUGACAUGAGGAUCACCCAUGUUGUUACAUGGGAGGAUAUCGAUGAUGGG
[3]
  apparent Kd: 48.4 nM
[4]
  apparent Kd: 8.12 nM

## GGGUAGGACAGAGGAUAUACGUGCUAGAGAUACUAGCAAAAUUUCCUCACAUGAGGAUCACCCAUGUAGAAGGCUGUCCUAUCG
[1]
  apparent Kd: 16.9 nM
[2]
  apparent Kd: 397 nM

## GGGUAUAAACCCGUCUCCGCUCAACCAGAAGGGCACGAUAAUAUUACAUGAGGAUCACCCAUGUUGCAGGAUAUGGUGAGCCUC
[3]
  apparent Kd: 363 nM
[4]
  apparent Kd: 66.9 nM

## GGGUCGUCAGGAUAUACAUGAGGAUCACCCAUGUGACCACACUUACCUAUCGCUCGCUGUAGAAGGGAUGAUGA
[1]
  apparent Kd: 30.3 nM
[2]
  apparent Kd: 27.1 nM

## GGGUGAUGUAGAGGAUAUCCAGGACGAUACAGAGGAGAAGGCUACAUGAGGAUCACCCAUGUCACCGGGAUAAAGCUGUAGAGU
[1]
  apparent Kd: 39.8 nM
[2]
  apparent Kd: 109 nM

## GGGUGCUCACCGCCUUAACAUGAGGAUCACCCAUGUGGAGUGCAGGAUAUACGUCUCUAUCAUACGUAGAAGGGCACCGCGCAG
[1]
  apparent Kd: 5.45 nM
[2]
  apparent Kd: 5.9 nM

## GGGUUGCUACAAGGAUAUGAUGAAAGUGAGACAUCAGAAGGUGUAGUAUCACAUGAGGAUCACCCAUGUAGAACAACCCAAACC
[3]
  apparent Kd: 369 nM
[4]
  apparent Kd: 23 nM

## GGGUUUGGAGGAUAUACAAUGGGUUUGGGAAACCGGGCCCUACAUGAGGAUCACCCAUGUAGAAGGCCGGGCCC
[1]
  apparent Kd: 14.8 nM
[2]
  apparent Kd: 15.8 nM

## GGGUUUGGUGUGAGGAUAUCGGGCCCGAAAGGGUUUGAGAAGGCACAUGAGGAUCACCCAUGUAAGCCGGGCCC
[1]
  apparent Kd: 22.8 nM
[2]
  apparent Kd: 17.2 nM
